According to ChEMBL document CHEMBL4689842, “EUbOPEN Chemogenomics Library wave 1” (2021):

System: Fibroblast
Test: Multiplex assay against human fibroblast
Format: toxicity, cell-based
Procedure, shortened: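 Cells were classed with CellPathfinder machine-learning gating, first as Hoechst high-intensity objects or normal cells, then (normal cells) as healthy, pyknosed or fragmented nuclei, and finally (pyknosed cells) as mitotic or apoptotic. Staining of live cells at seeding used Hoechst33342, BioTracker Green Microtubule Cytoskeleton Dye, MitoTracker Red and Annexin V Alexa Fluor 680, with imaging on a CQ1 microscope at 37°C and 5% CO2 after compound addition. Tubulin, mitochondrial-mass and membrane-permeability phenotypes are per cents of healthy-nucleus cells.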

[1] = 12 h, 1 µM, compound concentration 1 uM, replicate 1
[2] = 12 h, 1 µM, compound concentration 1 uM, replicate 2
[3] = 12 h, 10 µM, compound concentration 10 uM, replicate 1
[4] = 12 h, 10 µM, compound concentration 10 uM, replicate 2
[5] = 24 h, 1 µM, compound concentration 1 uM, replicate 1
[6] = 24 h, 1 µM, compound concentration 1 uM, replicate 2
[7] = 24 h, 10 µM, compound concentration 10 uM, replicate 1
[8] = 24 h, 10 µM, compound concentration 10 uM, replicate 2
[9] = 48 h, 1 µM, compound concentration 1 uM, replicate 1
[10] = 48 h, 1 µM, compound concentration 1 uM, replicate 2
[11] = 48 h, 10 µM, compound concentration 10 uM, replicate 1
[12] = 48 h, 10 µM, compound concentration 10 uM, replicate 2

C[C@@H](NCCCc1cccc(C(F)(F)F)c1)c1cccc2ccccc12.Cl [CINACALCET HYDROCHLORIDE]
Population Apoptotic (%) [1]: 59%
Population Fragmented Nuclei (%) [1]: 22%
Population Healthy Nuclei (%) [1]: 46%
Population Hoechst High Intensity Objects (%) [1]: 16%
Population Membrane Permeable-Phenotype (%) [1]: 12%
Population Mitochondria Different-Phenotype (%) [1]: 14%
Population Mitotic Cells (%) [1]: 40%
Population Normal (%) [1]: 84%
Population Pyknosed Nuclei (%) [1]: 30%
Population Tubulin-Different-Phenotype (%) [1]: 57%
Total Cell Count [1]: 125
Population Apoptotic (%) [2]: 33%
Population Fragmented Nuclei (%) [2]: 10%
Population Healthy Nuclei (%) [2]: 76%
Population Hoechst High Intensity Objects (%) [2]: 9%
Population Membrane Permeable-Phenotype (%) [2]: 11%
Population Mitochondria Different-Phenotype (%) [2]: 22%
Population Mitotic Cells (%) [2]: 66%
Population Normal (%) [2]: 90%
Population Pyknosed Nuclei (%) [2]: 12%
Population Tubulin-Different-Phenotype (%) [2]: 36%
Total Cell Count [2]: 52
Population Apoptotic (%) [3]: 57%
Population Fragmented Nuclei (%) [3]: 33%
Population Healthy Nuclei (%) [3]: 35%
Population Hoechst High Intensity Objects (%) [3]: 11%
Population Membrane Permeable-Phenotype (%) [3]: 4%
Population Mitochondria Different-Phenotype (%) [3]: 73%
Population Mitotic Cells (%) [3]: 42%
Population Normal (%) [3]: 88%
Population Pyknosed Nuclei (%) [3]: 30%
Total Cell Count [3]: 155
Population Apoptotic (%) [4]: 88%
Population Fragmented Nuclei (%) [4]: 20%
Population Healthy Nuclei (%) [4]: 23%
Population Hoechst High Intensity Objects (%) [4]: 7%
Population Membrane Permeable-Phenotype (%) [4]: 33%
Population Mitochondria Different-Phenotype (%) [4]: 93%
Population Mitotic Cells (%) [4]: 11%
Population Normal (%) [4]: 92%
Population Pyknosed Nuclei (%) [4]: 55%
Population Tubulin-Different-Phenotype (%) [4]: 93%
Total Cell Count [4]: 68
Population Apoptotic (%) [5]: 38%
Population Fragmented Nuclei (%) [5]: 25%
Population Healthy Nuclei (%) [5]: 50%
Population Hoechst High Intensity Objects (%) [5]: 15%
Population Membrane Permeable-Phenotype (%) [5]: 16%
Population Mitochondria Different-Phenotype (%) [5]: 12%
Population Mitotic Cells (%) [5]: 61%
Population Normal (%) [5]: 84%
Population Pyknosed Nuclei (%) [5]: 24%
Population Tubulin-Different-Phenotype (%) [5]: 65%
Total Cell Count [5]: 128
Population Apoptotic (%) [6]: 36%
Population Fragmented Nuclei (%) [6]: 8%
Population Healthy Nuclei (%) [6]: 69%
Population Hoechst High Intensity Objects (%) [6]: 7%
Population Membrane Permeable-Phenotype (%) [6]: 5%
Population Mitochondria Different-Phenotype (%) [6]: 26%
Population Mitotic Cells (%) [6]: 63%
Population Normal (%) [6]: 92%
Population Pyknosed Nuclei (%) [6]: 22%
Population Tubulin-Different-Phenotype (%) [6]: 17%
Total Cell Count [6]: 53
Population Apoptotic (%) [7]: 65%
Population Fragmented Nuclei (%) [7]: 35%
Population Healthy Nuclei (%) [7]: 35%
Population Hoechst High Intensity Objects (%) [7]: 11%
Population Membrane Permeable-Phenotype (%) [7]: 10%
Population Mitochondria Different-Phenotype (%) [7]: 71%
Population Mitotic Cells (%) [7]: 34%
Population Normal (%) [7]: 88%
Population Pyknosed Nuclei (%) [7]: 28%
Population Tubulin-Different-Phenotype (%) [7]: 89%
Total Cell Count [7]: 208
Population Apoptotic (%) [8]: 92%
Population Fragmented Nuclei (%) [8]: 15%
Population Healthy Nuclei (%) [8]: 32%
Population Hoechst High Intensity Objects (%) [8]: 24%
Population Membrane Permeable-Phenotype (%) [8]: 52%
Population Mitochondria Different-Phenotype (%) [8]: 88%
Population Mitotic Cells (%) [8]: 7%
Population Normal (%) [8]: 75%
Population Pyknosed Nuclei (%) [8]: 51%
Population Tubulin-Different-Phenotype (%) [8]: 82%
Total Cell Count [8]: 69
Population Apoptotic (%) [9]: 46%
Population Fragmented Nuclei (%) [9]: 33%
Population Healthy Nuclei (%) [9]: 52%
Population Hoechst High Intensity Objects (%) [9]: 19%
Population Membrane Permeable-Phenotype (%) [9]: 16%
Population Mitochondria Different-Phenotype (%) [9]: 5%
Population Mitotic Cells (%) [9]: 53%
Population Normal (%) [9]: 80%
Population Pyknosed Nuclei (%) [9]: 14%
Population Tubulin-Different-Phenotype (%) [9]: 40%
Total Cell Count [9]: 130
Population Apoptotic (%) [10]: 66%
Population Fragmented Nuclei (%) [10]: 50%
Population Healthy Nuclei (%) [10]: 47%
Population Hoechst High Intensity Objects (%) [10]: 10%
Population Membrane Permeable-Phenotype (%) [10]: 15%
Population Mitochondria Different-Phenotype (%) [10]: 4%
Population Mitotic Cells (%) [10]: 33%
Population Normal (%) [10]: 89%
Population Pyknosed Nuclei (%) [10]: 1%
Population Tubulin-Different-Phenotype (%) [10]: 58%
Total Cell Count [10]: 169
Population Apoptotic (%) [11]: 90%
Population Fragmented Nuclei (%) [11]: 42%
Population Healthy Nuclei (%) [11]: 36%
Population Hoechst High Intensity Objects (%) [11]: 13%
Population Membrane Permeable-Phenotype (%) [11]: 5%
Population Mitochondria Different-Phenotype (%) [11]: 68%
Population Mitotic Cells (%) [11]: 10%
Population Normal (%) [11]: 86%
Population Pyknosed Nuclei (%) [11]: 20%
Population Tubulin-Different-Phenotype (%) [11]: 80%
Total Cell Count [11]: 226
Population Apoptotic (%) [12]: 92%
Population Fragmented Nuclei (%) [12]: 35%
Population Healthy Nuclei (%) [12]: 8%
Population Hoechst High Intensity Objects (%) [12]: 23%
Population Membrane Permeable-Phenotype (%) [12]: 25%
Population Mitochondria Different-Phenotype (%) [12]: 25%
Population Mitotic Cells (%) [12]: 7%
Population Normal (%) [12]: 76%
Population Pyknosed Nuclei (%) [12]: 55%
Population Tubulin-Different-Phenotype (%) [12]: 50%
Total Cell Count [12]: 121

OC1(c2ccc(Cl)cc2)CCN(Cc2c[nH]c3ccccc23)CC1
Population Apoptotic (%) [1]: 58%
Population Fragmented Nuclei (%) [1]: 26%
Population Healthy Nuclei (%) [1]: 41%
Population Hoechst High Intensity Objects (%) [1]: 11%
Population Membrane Permeable-Phenotype (%) [1]: 22%
Population Mitochondria Different-Phenotype (%) [1]: 6%
Population Mitotic Cells (%) [1]: 41%
Population Normal (%) [1]: 88%
Population Pyknosed Nuclei (%) [1]: 32%
Population Tubulin-Different-Phenotype (%) [1]: 33%
Total Cell Count [1]: 169
Population Apoptotic (%) [2]: 0%
Population Fragmented Nuclei (%) [2]: 13%
Population Healthy Nuclei (%) [2]: 77%
Population Hoechst High Intensity Objects (%) [2]: 10%
Population Membrane Permeable-Phenotype (%) [2]: 3%
Population Mitochondria Different-Phenotype (%) [2]: 13%
Population Mitotic Cells (%) [2]: 100%
Population Normal (%) [2]: 89%
Population Pyknosed Nuclei (%) [2]: 9%
Population Tubulin-Different-Phenotype (%) [2]: 9%
Total Cell Count [2]: 78
Population Apoptotic (%) [3]: 63%
Population Fragmented Nuclei (%) [3]: 37%
Population Healthy Nuclei (%) [3]: 38%
Population Hoechst High Intensity Objects (%) [3]: 30%
Population Membrane Permeable-Phenotype (%) [3]: 13%
Population Mitochondria Different-Phenotype (%) [3]: 34%
Population Mitotic Cells (%) [3]: 36%
Population Normal (%) [3]: 69%
Population Pyknosed Nuclei (%) [3]: 23%
Population Tubulin-Different-Phenotype (%) [3]: 90%
Total Cell Count [3]: 246
Population Apoptotic (%) [4]: 42%
Population Fragmented Nuclei (%) [4]: 13%
Population Hoechst High Intensity Objects (%) [4]: 3%
Population Membrane Permeable-Phenotype (%) [4]: 4%
Population Mitochondria Different-Phenotype (%) [4]: 95%
Population Mitotic Cells (%) [4]: 57%
Population Normal (%) [4]: 96%
Population Pyknosed Nuclei (%) [4]: 47%
Population Tubulin-Different-Phenotype (%) [4]: 60%
Total Cell Count [4]: 74
Population Apoptotic (%) [5]: 52%
Population Fragmented Nuclei (%) [5]: 29%
Population Healthy Nuclei (%) [5]: 47%
Population Hoechst High Intensity Objects (%) [5]: 14%
Population Membrane Permeable-Phenotype (%) [5]: 25%
Population Mitochondria Different-Phenotype (%) [5]: 10%
Population Mitotic Cells (%) [5]: 47%
Population Normal (%) [5]: 85%
Population Pyknosed Nuclei (%) [5]: 22%
Population Tubulin-Different-Phenotype (%) [5]: 42%
Total Cell Count [5]: 174
Population Apoptotic (%) [6]: 20%
Population Fragmented Nuclei (%) [6]: 5%
Population Healthy Nuclei (%) [6]: 88%
Population Hoechst High Intensity Objects (%) [6]: 8%
Population Membrane Permeable-Phenotype (%) [6]: 4%
Population Mitochondria Different-Phenotype (%) [6]: 13%
Population Mitotic Cells (%) [6]: 80%
Population Normal (%) [6]: 91%
Population Pyknosed Nuclei (%) [6]: 6%
Population Tubulin-Different-Phenotype (%) [6]: 8%
Total Cell Count [6]: 77
Population Apoptotic (%) [7]: 64%
Population Fragmented Nuclei (%) [7]: 24%
Population Healthy Nuclei (%) [7]: 50%
Population Hoechst High Intensity Objects (%) [7]: 43%
Population Membrane Permeable-Phenotype (%) [7]: 20%
Population Mitochondria Different-Phenotype (%) [7]: 51%
Population Mitotic Cells (%) [7]: 35%
Population Normal (%) [7]: 56%
Population Pyknosed Nuclei (%) [7]: 24%
Population Tubulin-Different-Phenotype (%) [7]: 75%
Total Cell Count [7]: 224
Population Apoptotic (%) [8]: 66%
Population Fragmented Nuclei (%) [8]: 21%
Population Healthy Nuclei (%) [8]: 27%
Population Hoechst High Intensity Objects (%) [8]: 5%
Population Membrane Permeable-Phenotype (%) [8]: 5%
Population Mitochondria Different-Phenotype (%) [8]: 94%
Population Mitotic Cells (%) [8]: 33%
Population Normal (%) [8]: 94%
Population Pyknosed Nuclei (%) [8]: 51%
Population Tubulin-Different-Phenotype (%) [8]: 52%
Total Cell Count [8]: 85
Population Apoptotic (%) [9]: 82%
Population Fragmented Nuclei (%) [9]: 33%
Population Healthy Nuclei (%) [9]: 26%
Population Hoechst High Intensity Objects (%) [9]: 0%
Population Membrane Permeable-Phenotype (%) [9]: 54%
Population Mitochondria Different-Phenotype (%) [9]: 0%
Population Mitotic Cells (%) [9]: 17%
Population Normal (%) [9]: 100%
Population Pyknosed Nuclei (%) [9]: 40%
Population Tubulin-Different-Phenotype (%) [9]: 90%
Total Cell Count [9]: 42
Population Apoptotic (%) [10]: 50%
Population Fragmented Nuclei (%) [10]: 43%
Population Healthy Nuclei (%) [10]: 54%
Population Hoechst High Intensity Objects (%) [10]: 14%
Population Membrane Permeable-Phenotype (%) [10]: 5%
Population Mitochondria Different-Phenotype (%) [10]: 1%
Population Mitotic Cells (%) [10]: 50%
Population Normal (%) [10]: 85%
Population Pyknosed Nuclei (%) [10]: 1%
Population Tubulin-Different-Phenotype (%) [10]: 46%
Total Cell Count [10]: 119
Population Fragmented Nuclei (%) [11]: 36%
Population Healthy Nuclei (%) [11]: 26%
Population Hoechst High Intensity Objects (%) [11]: 40%
Population Membrane Permeable-Phenotype (%) [11]: 16%
Population Mitochondria Different-Phenotype (%) [11]: 56%
Population Normal (%) [11]: 59%
Population Pyknosed Nuclei (%) [11]: 37%
Population Tubulin-Different-Phenotype (%) [11]: 70%
Total Cell Count [11]: 191
Population Apoptotic (%) [12]: 90%
Population Fragmented Nuclei (%) [12]: 39%
Population Healthy Nuclei (%) [12]: 24%
Population Hoechst High Intensity Objects (%) [12]: 30%
Population Membrane Permeable-Phenotype (%) [12]: 17%
Population Mitochondria Different-Phenotype (%) [12]: 47%
Population Mitotic Cells (%) [12]: 9%
Population Normal (%) [12]: 69%
Population Pyknosed Nuclei (%) [12]: 35%
Population Tubulin-Different-Phenotype (%) [12]: 52%
Total Cell Count [12]: 133
